Compound activity: PubChem, The Scripps Research Institute Molecular Screening Center
ARFGAP1 inhibitor: rat ARFGAP1 inhibition | Arfgap1-stimulated ARF1 GTP hydrolysis, GDP FP detection | inhibition, % at 16.5 µM | Q62848 | AID 651572 | actives 0.26% (n = 360,000);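 active = inhibition above a per-plate limit, mean inhibition of low control wells plus 3 SD, cut at about 25% in these data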;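 note: 0% = DMSO wells with enzyme and 100% = wells lacking Arfgap1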
Target sequence (Q62848 1-136 limits assumed): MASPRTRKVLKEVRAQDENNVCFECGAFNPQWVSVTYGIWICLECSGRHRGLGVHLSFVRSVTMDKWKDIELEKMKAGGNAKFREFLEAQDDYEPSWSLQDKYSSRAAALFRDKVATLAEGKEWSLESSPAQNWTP
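Material: truncated rat Arfgap1 GAP domain; Incubation: compound-enzyme preincubation 20 min, reaction 120 min, detection 60 min, 25 °C; Read-out: percent inhibition of Arfgap1-stimulated GTP hydrolysis; Technique: FP, GDP Alexa 633 tracer displaced from anti-GDP antibody, 620/688 nm; Controls: No-Arfgap1 wells (100%) versus DMSO full-reaction wells (0%); Replication: single well per compound.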
pPAFAH inh: inhibitors of human plasma PAF acetylhydrolase (pPAFAH) | Q13093 | recombinant pPAFAH, FP-rhodamine probe fluorescence polarization | inhibition, % at 3.39 µM | actives 1.5% (n = 330,000) | AID 463082;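 active = inhibition above the mean inhibition across the screen plus 3 SD, cut at about 25% in these data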;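 note: inhibitors block binding of the rhodamine activity-based probe so polarization drops; 0% = enzyme with DMSO and 100% = wells lacking pPAFAH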
PAFAH1B2 FP inh: inhibitors of human PAFAH1B2; inhibition, % at 3.39 µM; recombinant PAFAH1B2, FP-rhodamine activity probe, fluorescence polarization; P68402; actives 1.2% (n = 340,000);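 active = inhibition above the mean of all tested compounds plus 3 SD, cut at about 24% in these data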;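 note: 0% = enzyme with DMSO and 100% = wells lacking PAFAH1B2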
Target sequence (P68402 whole entry, looked up): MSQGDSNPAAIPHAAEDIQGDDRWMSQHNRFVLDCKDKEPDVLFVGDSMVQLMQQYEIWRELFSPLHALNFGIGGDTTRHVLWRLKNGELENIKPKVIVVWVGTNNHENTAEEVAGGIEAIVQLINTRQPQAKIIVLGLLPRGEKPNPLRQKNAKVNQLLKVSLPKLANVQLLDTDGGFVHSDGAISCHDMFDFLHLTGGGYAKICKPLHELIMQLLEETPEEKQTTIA
PAFAH1B3 inh: PAFAH1B3 (human) inhibition; Q15102; recombinant PAFAH1B3, FP-rhodamine probe, fluorescence polarization; inhibition, % at 3.39 µM; actives 0.28% (n = 340,000); AID 492972;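 active = inhibition above the screen-wide average of all tested compounds plus 3 SD, cut at about 25% in these data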;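 note: 0% = enzyme with DMSO only and 100% = wells lacking PAFAH1B3 protein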
Target sequence (Q15102 whole entry, looked up): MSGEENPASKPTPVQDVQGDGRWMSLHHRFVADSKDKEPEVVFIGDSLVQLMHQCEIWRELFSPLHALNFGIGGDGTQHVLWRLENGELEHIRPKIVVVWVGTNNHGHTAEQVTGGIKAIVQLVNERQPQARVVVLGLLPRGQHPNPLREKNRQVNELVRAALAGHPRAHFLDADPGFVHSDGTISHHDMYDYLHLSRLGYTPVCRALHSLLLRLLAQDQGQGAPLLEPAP
PAFAH2 FP inh: PAFAH2 (human) inhibition; AID 492956; inhibition, % at 3.39 µM; recombinant PAFAH2, FP-rhodamine activity probe, fluorescence polarization; Q99487; actives 0.99% (n = 340,000);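 active = inhibition above the mean over all tested compounds plus 3 SD, cut at about 30% in these data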;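 note: inhibitors block probe labeling of enzyme so polarization drops; 0% = enzyme with DMSO and 100% = wells lacking PAFAH2 protein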
ASAP1 inh: inhibitors of human ASAP1 ArfGAP activity; ASAP1-stimulated ARF1 GTP hydrolysis, GDP FP detection; AID 624377; Q9ULH1; actives 0.19% (n = 360,000); inhibition, % at 16.5 µM; in the data active = inhibition above about 25%;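 note: 0% = vehicle with enzyme and substrate and 100% = no enzyme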
PAFAH2 FP conf: confirmation of human PAFAH2 inhibitors; shares compounds with PAFAH2 FP inh; recombinant PAFAH2, FP-rhodamine activity probe, fluorescence polarization; inhibition, % at 3.39 µM; actives 65% (n = 2,300);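 active = mean inhibition over three repeats above a set limit taken from the earlier primary screen, cut at about 30% in these data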;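 note: inhibitor blocks binding of rhodamine activity probe so polarization falls; 0% = enzyme with DMSO and 100% = wells lacking PAFAH2 protein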
Starred values were filed as active, the others as inactive. Hits are enriched below; roughly 2.7% of the tested compounds scored in any of these assays.

Results for COc1cccc(C2C(C(=O)c3cc4ccccc4o3)=C(O)C(=O)N2c2cc(C)on2)c1OC (stereo not drawn) ?
ARFGAP1 inhibitor: -3; pPAFAH inh: 5; PAFAH1B2 FP inh: 2; PAFAH1B3 inh: 6; PAFAH2 FP inh: 36*; ASAP1 inh: -11; PAFAH2 FP conf: 24

What do the screens show for `COCCCNC1=C(Cl)C(=O)c2ccccc2C1=O`?
ARFGAP1 inhibitor: 1; pPAFAH inh: 2; PAFAH1B2 FP inh: 6; PAFAH1B3 inh: 9; PAFAH2 FP inh: 0; ASAP1 inh: 3

What do the screens show for `COc1ccc(C/C(N)=N/OC(=O)c2ccc(Cl)cc2)cc1`?
ARFGAP1 inhibitor: -4; pPAFAH inh: 5; PAFAH1B2 FP inh: 5; PAFAH1B3 inh: 5; PAFAH2 FP inh: 51*; ASAP1 inh: -1; PAFAH2 FP conf: 39*

How did O=C(NC1CCCCC1)C(c1cccnc1)N(C(=O)CCl)c1ccc(F)cc1 (stereo not drawn) do in these assays?
ARFGAP1 inhibitor: 11; pPAFAH inh: 2; PAFAH1B2 FP inh: 3; PAFAH1B3 inh: 4; PAFAH2 FP inh: -1; ASAP1 inh: 6

What do the screens show for `O=S1(=O)CC/C(=N\Nc2ccccc2)c2ccsc21`?
ARFGAP1 inhibitor: -7; pPAFAH inh: 5; PAFAH1B2 FP inh: -3; PAFAH1B3 inh: 8; PAFAH2 FP inh: 2; ASAP1 inh: 5

Results for COC(=O)c1cc2c(c3c4ccccc4n(S(=O)(=O)c4ccc(OC)cc4)c13)C(=O)N(Cc1ccco1)C2 ?
ARFGAP1 inhibitor: 0; ASAP1 inh: -5

What do the screens show for `O=C(Nc1cccc(-c2csc(Nc3cccc(C(F)(F)F)c3)n2)c1)c1cc([N+](=O)[O-])cc(C(F)(F)F)c1`?
ARFGAP1 inhibitor: 3; pPAFAH inh: 1; PAFAH1B2 FP inh: -6; PAFAH1B3 inh: 7; PAFAH2 FP inh: 30*; ASAP1 inh: 11; PAFAH2 FP conf: -9

Results for Cc1ccccc1NC(=O)COC(=O)c1ccccc1SCC(=O)N1CCCC1 ?
ARFGAP1 inhibitor: 0; pPAFAH inh: 5; PAFAH1B2 FP inh: 6; PAFAH1B3 inh: -4; PAFAH2 FP inh: 44*; ASAP1 inh: 4; PAFAH2 FP conf: 41*

What do the screens show for `CC(C)(C)c1ccc(S(=O)(=O)N2CC(C(=O)O)Oc3ccc(Cl)cc32)cc1` (stereo not drawn)?
ARFGAP1 inhibitor: -17; pPAFAH inh: 7; PAFAH1B2 FP inh: 21; PAFAH1B3 inh: -3; PAFAH2 FP inh: 34*; ASAP1 inh: -8; PAFAH2 FP conf: 19

Results for O=C(ON=C1CCN(S(=O)(=O)c2ccccc2)CC1)c1ccccc1 ?
ARFGAP1 inhibitor: 0; pPAFAH inh: 2; PAFAH1B2 FP inh: 10; PAFAH1B3 inh: 6; PAFAH2 FP inh: 91*; ASAP1 inh: -2; PAFAH2 FP conf: 83*

Results for CCCc1cc(=O)n2[nH]c(-c3ccc(Cl)cc3)cc2n1 ?
ARFGAP1 inhibitor: 7; pPAFAH inh: 13; PAFAH1B2 FP inh: 9; PAFAH1B3 inh: 0; PAFAH2 FP inh: 13; ASAP1 inh: 0

What do the screens show for `Cc1ccc(S(=O)(=O)N2CCOCC2)cc1NC(=O)COC(=O)c1ccc2c(c1)OCCO2`?
ARFGAP1 inhibitor: 3; pPAFAH inh: 12; PAFAH1B2 FP inh: 2; PAFAH1B3 inh: -7; PAFAH2 FP inh: 70*; ASAP1 inh: 7; PAFAH2 FP conf: 59*

Results for Nc1nc2c(ncn2[C@@H]2O[C@H](C(=O)N[C@H](Cc3ccccc3)C(=O)NCc3ccc4c(c3)OCO4)[C@@H](O)[C@H]2O)c(=O)[nH]1 ?
ARFGAP1 inhibitor: -7; ASAP1 inh: -2

How did O=c1oc(-c2ccccc2F)nc2c1cnn2-c1ccccc1 do in these assays?
ARFGAP1 inhibitor: 6; pPAFAH inh: 0; PAFAH1B2 FP inh: 4; PAFAH1B3 inh: 8; PAFAH2 FP inh: 74*; ASAP1 inh: 5; PAFAH2 FP conf: 45*

Results for CCc1sc(C(=O)Nc2ncccc2O)cc1C ?
ARFGAP1 inhibitor: 20; PAFAH1B2 FP inh: 2; PAFAH1B3 inh: 4; PAFAH2 FP inh: 30*; ASAP1 inh: -10; PAFAH2 FP conf: 27

What do the screens show for `O=C(Oc1ccc(-c2csnn2)cc1)C1CC1`?
ARFGAP1 inhibitor: 10; pPAFAH inh: 20; PAFAH1B2 FP inh: 6; PAFAH1B3 inh: 7; PAFAH2 FP inh: 75*; ASAP1 inh: -5; PAFAH2 FP conf: 76*

What do the screens show for `CN1CCN(S(=O)(=O)c2ccc(C(F)(F)F)cc2)C(c2ccccc2)C1` (stereo not drawn)?
ARFGAP1 inhibitor: 2; pPAFAH inh: 2; PAFAH1B2 FP inh: 1; PAFAH1B3 inh: 3; PAFAH2 FP inh: -1; ASAP1 inh: 9

What do the screens show for `COc1ccccc1CNC(=O)COC(=O)c1ccc(Cl)c(N)c1`?
ARFGAP1 inhibitor: 0; pPAFAH inh: 16; PAFAH1B2 FP inh: -1; PAFAH1B3 inh: 1; PAFAH2 FP inh: 33*; ASAP1 inh: 17; PAFAH2 FP conf: 35*

What do the screens show for `CN1CCCCC(NC(=O)COCc2ccccc2)C1=O` (stereo not drawn)?
ARFGAP1 inhibitor: 7; ASAP1 inh: 9

Results for CC1CCCCN1C(=O)c1ccc(NC(=O)c2ccccc2Cl)cc1 (stereo not drawn) ?
ARFGAP1 inhibitor: 6; pPAFAH inh: 3; PAFAH1B2 FP inh: 9; PAFAH1B3 inh: -4; PAFAH2 FP inh: -2; ASAP1 inh: 6

How did O=C(COC(=O)c1n[nH]c2ccccc12)Nc1ccc(Cl)cc1[N+](=O)[O-] do in these assays?
ARFGAP1 inhibitor: 12; pPAFAH inh: -8; PAFAH1B2 FP inh: 9; PAFAH1B3 inh: 1; PAFAH2 FP inh: 73*; ASAP1 inh: 13; PAFAH2 FP conf: 64*

How did CCOCCCNC(=S)N1CCCN(c2nc3cc(C)c(C)cc3cc2C#N)CC1 do in these assays?
ARFGAP1 inhibitor: 18; pPAFAH inh: -2; PAFAH1B2 FP inh: 7; PAFAH1B3 inh: 4; PAFAH2 FP inh: 2; ASAP1 inh: 3

What do the screens show for `CC(=O)NC1CCCCN(C)C1=O` (stereo not drawn)?
ARFGAP1 inhibitor: 4; ASAP1 inh: 1

How did Cc1ccc(NC(=O)Cc2nc(COC(=O)Cc3cccc(C(F)(F)F)c3)cs2)cc1 do in these assays?
ARFGAP1 inhibitor: -3; PAFAH1B2 FP inh: 10; PAFAH1B3 inh: -2; PAFAH2 FP inh: 47*; ASAP1 inh: -2; PAFAH2 FP conf: 1

What do the screens show for `CSc1nnc(CCNS(=O)(=O)c2ccccc2Br)n1C`?
ARFGAP1 inhibitor: 6; pPAFAH inh: 6; PAFAH1B2 FP inh: 2; PAFAH1B3 inh: 9; PAFAH2 FP inh: 12; ASAP1 inh: 0
